For data set [1], the system named is MCF-7. Kind of data set: MTT cytotoxicity assay, MCF-7. The conditions noted are these: for SI (MCF-7): selectivity index WI-38 vs MCF-7; for Cytotoxicity grade MCF-7: grade in words in text. Type of data set: cell-based, human. The method, boiled down:
(§1)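 MTT viability assay on human HCT-116 and MCF-7 lines. Each test compound was run at 100, 50, 25, 12.5, 6.25, 3.125 and 1.56 μM, with IC50 determined per cell line.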
Background: Tetrazolium assays rely on reduction of a dye to a coloured formazan, in cell work by metabolically active cells.

Data set [2] has as its system HCT-116. In words: MTT cytotoxicity assay, HCT-116. Format: cell-based, human. The conditions noted are these: for SI (HCT-116): selectivity index WI-38 vs HCT-116; for Cytotoxicity grade HCT-116: grade in words in text. The method, boiled down:
as §1

Another data set concerns WI-38. Kind of data set: MTT cytotoxicity on normal lung fibroblast. Format: cell-based, human. The conditions noted are these: read-out: Cytotoxicity on WI-38 IC50; normal cell line, MTT assay.
A further data set relates to BCL2. In words: BCL2 level. Type of data set: cell-based. The conditions noted are these: control = 1.
A further data set concerns BAX. In words: BAX level. Type of data set: cell-based. Particulars: control = 1.
Another data set has as its system caspase-3. Kind of data set: Active caspase-3 level. Type of data set: cell-based, human.
In data set [3] the test system is MCF-7. The conditions noted are these: read-out: Cytotoxic activity IC50 MCF-7, cited from earlier work.
A further data set relates to p53. Kind of data set: Active p53 level. Format: cell-based, human.
In data set [4] the test system is HCT-116. The conditions noted are these: read-out: Cytotoxic activity IC50 HCT-116, cited from earlier work.
Data set [5] can be described thus: MTT cytotoxicity on normal lung fibroblast. Type of data set: cell-based, human. Particulars: human, WI-38 normal lung fibroblast cells.
The target of the next data set is VEGFR-2 (Homo sapiens, UniProt P35968). Kind of data set: VEGFR-2. The conditions noted are these: VEGFR-2 inhibitory activity IC50. Type of data set: biochemical.
Chain of VEGFR-2 (P35968 20-1356): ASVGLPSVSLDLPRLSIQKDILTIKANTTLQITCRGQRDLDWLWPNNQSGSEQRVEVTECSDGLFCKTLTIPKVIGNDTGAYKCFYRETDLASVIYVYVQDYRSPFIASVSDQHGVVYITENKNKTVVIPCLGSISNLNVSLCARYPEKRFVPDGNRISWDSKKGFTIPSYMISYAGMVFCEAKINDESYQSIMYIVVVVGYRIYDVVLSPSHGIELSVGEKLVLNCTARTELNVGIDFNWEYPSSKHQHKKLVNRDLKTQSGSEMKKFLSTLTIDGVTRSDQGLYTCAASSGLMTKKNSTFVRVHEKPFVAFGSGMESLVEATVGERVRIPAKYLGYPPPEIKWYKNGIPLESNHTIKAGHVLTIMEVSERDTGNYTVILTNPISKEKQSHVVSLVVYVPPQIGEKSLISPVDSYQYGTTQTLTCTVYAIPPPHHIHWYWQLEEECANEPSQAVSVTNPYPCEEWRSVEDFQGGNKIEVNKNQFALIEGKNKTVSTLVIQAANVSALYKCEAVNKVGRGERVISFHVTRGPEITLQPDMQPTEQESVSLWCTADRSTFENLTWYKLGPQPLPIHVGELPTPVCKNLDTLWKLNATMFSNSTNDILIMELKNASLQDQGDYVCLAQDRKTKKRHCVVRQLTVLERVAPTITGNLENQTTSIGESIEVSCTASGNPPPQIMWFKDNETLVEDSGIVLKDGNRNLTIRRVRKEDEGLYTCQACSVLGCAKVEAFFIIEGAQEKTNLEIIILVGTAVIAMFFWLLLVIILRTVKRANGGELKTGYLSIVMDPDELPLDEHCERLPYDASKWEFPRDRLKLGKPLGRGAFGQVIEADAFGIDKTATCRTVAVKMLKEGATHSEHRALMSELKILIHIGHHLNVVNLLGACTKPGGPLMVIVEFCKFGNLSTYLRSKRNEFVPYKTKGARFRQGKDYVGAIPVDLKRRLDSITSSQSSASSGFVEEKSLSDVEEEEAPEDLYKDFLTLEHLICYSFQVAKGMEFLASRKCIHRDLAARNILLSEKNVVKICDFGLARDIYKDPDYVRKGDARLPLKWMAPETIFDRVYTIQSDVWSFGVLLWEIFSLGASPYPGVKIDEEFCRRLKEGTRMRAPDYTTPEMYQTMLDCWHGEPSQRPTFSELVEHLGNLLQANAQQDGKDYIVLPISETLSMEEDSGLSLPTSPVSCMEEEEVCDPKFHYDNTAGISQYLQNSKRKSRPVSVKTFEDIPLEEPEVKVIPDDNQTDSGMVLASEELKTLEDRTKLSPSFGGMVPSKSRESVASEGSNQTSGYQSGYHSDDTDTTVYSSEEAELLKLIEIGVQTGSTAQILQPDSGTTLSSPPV
[6] abbreviates: read-out: Cytotoxic activity IC50 MCF-7, MTT assay.
[7] abbreviates: read-out: Cytotoxic activity IC50 HCT-116, MTT assay.
Where [8] appears, read: Homo sapiens, MCF7, read-out: Cytotoxic activity IC50 MCF-7.
Where [9] appears, read: Homo sapiens, HCT-116, read-out: Cytotoxic activity IC50 HCT-116.
Setting [10] is: sunitinib reference value ref 34,35.
[11] abbreviates: sorafenib reference value ref 36.

Where two headings read alike, the source gives them in different places.

As for “4-(3-(6-Chloro-1,2-dihydro-2-oxoquinoxalin-3-yl)propaneamido)-4-oxobutanoic acid [Compound 20]”, the values for the IC50 in the data set with MCF-7 [1] (setting [6]), with HCT-116 [2] (setting [7]) and with WI-38 were 10.2 ± 3.3 µM, 26.4 ± 3.8 µM and 93 ± 2.2 µM, respectively. The “SI (MCF-7)” value with MCF-7 [1] is 9.15. Further, the “SI (HCT-116)” value in the data set on HCT-116 [2] came out at 3.52.

Take `Cc1cccc(NC(=O)CCc2nc3cc(Cl)ccc3[nH]c2=O)c1` [Compound 12, 3-(6-Chloro-1,2-dihydro-2-oxoquinoxalin-3-yl)-N-m-tolylpropanamide]: the IC50 in the data set with MCF-7 [1] (setting [8]) turned out to be 24.6 ± 1.9 µM; in the data set with HCT-116 [2] (setting [9]), 28.4 ± 2.2 µM.

Turning to “2-(2-(3-(6-Chloro-3-oxo-3,4-dihydroquinoxalin-2-yl)propanoyl)hydrazine-1-carbonyl) benzoic acid [Compound 21]”, the IC50 in the data set on MCF-7 [1] (setting [6]) stood at 41.5 ± 2.5 µM; with HCT-116 [2] (setting [7]) it was 48.2 ± 2.7 µM.

In the case of `Cc1ccccc1NC(=O)CCc1nc2cc(Cl)ccc2[nH]c1=O` [Compound 13, 3-(6-Chloro-1,2-dihydro-2-oxoquinoxalin-3-yl)-N-o-tolylpropanamide], the IC50 amounted to 18.9 ± 1.4 µM in the data set on MCF-7 [1] (setting [8]) and 22.2 ± 1.9 µM in the data set on HCT-116 [2] (setting [9]).

Take `O=C(CCc1nc2cc(Cl)ccc2[nH]c1=O)Nc1ccccc1` [Compound 5, 3-(6-Chloro-1,2-dihydro-2-oxoquinoxalin-3-yl)-N-phenylpropanamide]: the values for the 50% inhibitory concentration (IC50) in the data set with MCF-7 [1] (setting [8]) and with HCT-116 [2] (setting [9]) were 39 ± 2.4 µM and 45.5 ± 2.7 µM, respectively. Moreover, in the data set on MCF-7 [1], the “Cytotoxicity grade MCF-7” value is “moderate (21–50 (moderate))”. Also, the “Cytotoxicity grade HCT-116” value in the data set on HCT-116 [2] is recorded as “moderate (21–50 (moderate))”.

As to `Cc1ccc(NC(=O)CCc2nc3cc(Cl)ccc3[nH]c2=O)cc1` [Compound 11, 3-(6-Chloro-1,2-dihydro-2-oxoquinoxalin-3-yl)-N-p-tolylpropanamide], the IC50 in the data set on MCF-7 [1] (setting [8]) came out at 54 ± 3.1 µM; with HCT-116 [2] (setting [9]) it was 61.4 ± 3.4 µM.

Regarding “2,4-Dichloro-N′-(3-(6-chloro-3-oxo-3,4-dihydroquinoxalin-2-yl)-propanoyl) benzohydrazide [Compound 19]”, in the data set on MCF-7 [1], the “Cytotoxicity grade MCF-7” value is listed as “very strong (1–10 (very strong))” and the “SI (MCF-7)” value is listed as 14.01. The IC50 with MCF-7 [1] (setting [6]) amounted to 5.11 ± 0.8 µM. In the data set with HCT-116 [2], the “Cytotoxicity grade HCT-116” value is listed as “very strong (1–10 (very strong))” and the “SI (HCT-116)” value came out at 11.58. In addition, the IC50 in the data set with HCT-116 [2] (setting [7]) was determined as 6.18 ± 2.1 µM. Further, the IC50 in the data set with WI-38 is 71.6 ± 2.8 µM.

Consider `CN[C@@H]1C[C@H]2O[C@@](C)([C@@H]1OC)n1c3ccccc3c3c4c(c5c6ccccc6n2c5c31)C(=O)NC4` [Staurosporine], for which the BCL2 fold change with BCL2 turned out to be 0.3248 fold change; in the data set with BCL2 (listed as staurosporine), 0.33 fold change. Also, the BAX fold change in the data set with BAX amounted to 7.5517 fold change; in the data set with BAX (listed as staurosporine), 7.55 fold change.

Turning to `O=C(CCc1nc2cc(Cl)ccc2[nH]c1=O)Nc1ccc(C(=O)O)cc1` [Compound 16, 4-(3-(6-Chloro-1,2-dihydro-2-oxoquinoxalin-3-yl)propanamido)benzoic acid], the concentration for half-maximal inhibition (IC50) in the data set with MCF-7 [1] (setting [8]) is 67.2 ± 3.5 µM; in the data set with HCT-116 [2] (setting [9]) it was 75.1 ± 3.6 µM. Besides, the “Cytotoxicity grade MCF-7” value with MCF-7 [1] was “weak (51–100 (weak))”. In addition, in the data set with HCT-116 [2], the “Cytotoxicity grade HCT-116” value was “weak (51–100 (weak))”.

Consider `CCN(CC)CCNC(=O)c1c(C)[nH]c(/C=C2\C(=O)Nc3ccc(F)cc32)c1C` [Sunitinib], for which the “Caspase 3” value in the data set on caspase-3 (MCF-7 cells, control 47.88 ± 13.15) is 384.53 ± 8.40 pg/mL. For the same compound, in the data set with caspase-3 (vs control), the “Caspase 3 Fld” value is on record as 8.031 fold. The IC50 in the data set with MCF-7 [3] (setting [10]) is 4.77 ± 0.2 µM; with HCT-116 [4] (setting [10]), 3.42 ± 0.5 µM. In addition, the p53 in the data set on p53 (MCF-7 cells, control 22.19 ± 8.39) came out at 278.34 ± 5.27 pg/mL. For the same compound, the “p53 Fld” value in the data set with p53 (vs control) is 12.543 fold.

For the compound `COc1cccc2c1C(=O)c1c(O)c3c(c(O)c1C2=O)C[C@@](O)(C(=O)CO)C[C@@H]3O[C@H]1C[C@H](N)[C@H](O)[C@H](C)O1` [DOX, Doxorubicin, reference compound], the IC50 was 7.43 ± 0.2 µM in the data set on MCF-7 [1] (setting [8]), 9.27 ± 0.3 µM with HCT-116 [2] (setting [9]) and 6.72 ± 0.5 µM in data set [5]. Further, the “SI (MCF-7)” value in the data set with MCF-7 [1] amounted to 0.9. In addition, the “SI (HCT-116)” value in the data set on HCT-116 [2] is on record as 0.72.

As for `CNC(=O)c1cc(Oc2ccc(NC(=O)Nc3ccc(Cl)c(C(F)(F)F)c3)cc2)ccn1` [Sorafenib], the values for the 50% inhibitory concentration (IC50) in the data set with MCF-7 [3] (setting [11]) and with HCT-116 [4] (setting [11]) were 16 ± 3.6 µM and 18.6 ± 1.9 µM, respectively.

As to `O=C(CCc1nc2cc(Cl)ccc2[nH]c1=O)Nc1ccccc1O` [Compound 9, 3-(6-Chloro-1,2-dihydro-2-oxoquinoxalin-3-yl)-N-(2-hydroxyphenyl)propanamide], the IC50 in the data set with MCF-7 [1] (setting [8]) was 6.92 ± 0.5 µM; in the data set on HCT-116 [2] (setting [9]) it was 7.19 ± 0.7 µM; in data set [5], 86.1 ± 4.1 µM; at VEGFR-2, 0.131 µM. Moreover, the “SI (MCF-7)” value with MCF-7 [1] came out at 12.44. For the same compound, the “SI (HCT-116)” value in the data set with HCT-116 [2] was found to be 11.98.

As usually defined, the IC50 is the midpoint of a concentration-inhibition curve.

(Values after PMC10616755 (RSC Advances, 2023).)
